In PMC13645671 (Nature, 2026):

How the values were obtained:
[1] = tested on: THP-1 cells expressing FKBP–caspase-4; assay: B/B-induced FKBP–caspase-4 pyroptosis, LDH release; format: cell-based, human; conditions: FKBP–caspase-4 THP-1 cells, 50 nM B/B, 10 µM compound
Method in brief: (§1)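 Unprimed THP-1 cells stably expressing FKBP–caspase-4 or FKBP–caspase-11 were seeded in Opti-MEM with 0.1% FBS. Cells were dimerised with 50 nM B/B, with or without 10 µM test compound, for the indicated times. LDH in the medium was measured by CytoTox 96 and expressed as a percentage of maximal release by 0.1% Triton X-100.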

[2] = tested on: LPS-primed human THP-1 monocytic cells; assay: Nigericin-induced pyroptosis, LDH release; format: cell-based; conditions: LPS-primed THP-1 cells, 25 µM compound
Method in brief: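 THP-1 cells in Opti-MEM with 0.1% FBS were primed for 4 h with 1 µg/ml ultrapure LPS (E. coli O111:B4). They were then stimulated for 2 h with 5 µM nigericin, with or without 25 µM test compound. LDH release was measured by CytoTox 96 and given as a percentage of maximal release by 0.1% Triton X-100.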

[3] = tested on: THP-1 cells expressing FKBP–caspase-11; assay: B/B-induced FKBP–caspase-11 pyroptosis, LDH release; format: cell-based, human; conditions: FKBP–caspase-11 THP-1 cells, 50 nM B/B, 10 µM compound
Method in brief: as §1

Row | SMILES | cell death induced by caspase-4, in words [1] | nigericin-induced cell lysis (LDH release), in words [2] | cell death induced by caspase-11, in words [3]
1 | C[C@H](NC(=O)C(=O)Nc1ccccc1C(C)(C)C)C(=O)N[C@@H](CC(=O)O)C(=O)COc1c(F)c(F)cc(F)c1F [Emricasan, N-[2-(1,1-dimethylethyl)phenyl]-2-oxoglycyl-N-[(1S)-1-(carboxymethyl)-2-oxo-3-(2,3,5,6-tetrafluorophenoxy)propyl]-L-alaninamide] | inhibited | inhibited | inhibited
2 | CC(C)(O)c1coc(S(=O)(=O)NC(=O)Nc2c3c(cc4c2CCC4)CCC3)c1 [MCC950] |  | inhibited | 
